From ChEMBL document CHEMBL1629413, “Hirsutalins A-H, eunicellin-based diterpenoids from the soft coral Cladiella hirsuta” (J Nat Prod, 2010)

How the values were obtained:
Ca9-22 = assay: Cytotoxicity against human Ca9-22 cells by MTT assay; format: functional, cell-based
Procedure, shortened: (§1)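 Tumor cell lines from ATCC. Viability measured by MTT colorimetric method in duplicate, with doxorubicin as positive control. Read-out reported as IC50.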

[1] = Cytotoxicity against human Hep3B cells by MTT assay; format: functional, cell-based, Hep 3B2; procedure, shortened: as §1
A549 = assay: Cytotoxicity against human A549 cells by MTT assay; format: functional, cell-based; procedure, shortened: as §1
RAW264.7 [2] = assay: Antiinflammatory activity in mouse RAW264.7 cells assessed as accumulation of LPS-induced iNOS at 10 uM by immunoblot analysis; format: functional
Procedure, shortened: (§2)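 RAW264.7 macrophages (ATCC) stimulated with LPS, with test compound at 10 μM. iNOS and COX-2 protein levels measured by western blotting. Levels expressed as % of cells treated with LPS alone.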

RAW264.7 [3] = assay: Antiinflammatory activity in mouse RAW264.7 cells assessed as accumulation of LPS-induced COX-2 at 10 uM by immunoblot analysis; format: functional; procedure, shortened: as §2
HepG2 = assay: Cytotoxicity against human HepG2 cells by MTT assay; format: functional, cell-based; procedure, shortened: as §1
MCF7 = assay: Cytotoxicity against human MCF7 cells by MTT assay; format: functional, cell-based; procedure, shortened: as §1
MDA-MB-231 = assay: Cytotoxicity against human MDA-MB-231 cells by MTT assay; format: functional, cell-based; procedure, shortened: as §1

## C=C1C[C@H]2O[C@H]([C@@H]3[C@@H]([C@@H](C)COC(=O)CCC)CC=C(C)[C@@H]32)[C@](C)(OC(=O)[C@H](O)CC)CC[C@@H]1O [HIRSUTALIN A]
Ca9-22
  IC50: 35 µM
[1]
  IC50: 29 µM
A549
  IC50: 28 µM

## C=C1CC[C@H]([C@@H](C)COC(C)=O)[C@@H]2[C@H]1[C@H]1C[C@](C)(O)[C@@H](O)CC[C@@](C)(OC(=O)CCC)[C@@H]2O1 [HIRSUTALIN H]
RAW264.7 [2]
  Activity: 32.3%

## C=C1CC[C@H]([C@@H](C)COC(C)=O)[C@@H]2[C@H]1[C@H]1CC(=C)[C@@H](O)CC(OC(=O)C(CC)OC(=O)CCC)[C@@](C)(O)[C@@H]2O1 (some centres not stated) [HIRSUTALIN B]
RAW264.7 [2]
  Activity: 6.8%
RAW264.7 [3]
  Activity: 49%

## C=C1CC[C@H]([C@@H](C)CO)[C@@H]2[C@H]1[C@H]1CC(=C)[C@@H](O)CC[C@@](C)(OC(=O)C(CC)OC(C)=O)[C@@H]2O1 (some centres not stated) [HIRSUTALIN D]
RAW264.7 [2]
  Activity: 3.3%

## C=C1CC[C@H]([C@@H](C)CO)[C@@H]2[C@H]1[C@H]1CC(=C)[C@@H](O)CC[C@@](C)(OC(=O)C(CC)OC(=O)CCC)[C@@H]2O1 (some centres not stated) [HIRSUTALIN C]
RAW264.7 [2]
  Activity: 43.6%

## C=C1CC[C@H]([C@@H](C)CO)[C@@H]2[C@H]1C(=O)C[C@@](C)(O)[C@H]1CC[C@@](C)(OC(=O)C(CC)OC(=O)CCC)[C@@H]2O1 (some centres not stated) [HIRSUTALIN F]
[1]
  IC50: 29 µM
HepG2
  IC50: 29 µM
MCF7
  IC50: 32 µM

## CCCC(=O)O[C@]1(C)CC[C@H](O)[C@@](C)(O)C[C@H]2O[C@@H]1[C@H]1[C@@H]2C(C)=CC[C@@H]1C(C)C [HIRSUTALIN E]
Ca9-22
  IC50: 34 µM
[1]
  IC50: 14 µM
HepG2
  IC50: 4.7 µM
A549
  IC50: 34 µM
MCF7
  IC50: 35 µM
MDA-MB-231
  IC50: 41 µM
